What all share (format): functional, cell-based
One assay concerns BGC-823. Nature of the assay: Cytotoxicity against human BGC823 cells by MTT assay. Summed up: (§1)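 Cell lines were cultured in 96-well microtitre plates at 37 °C in humidified 5% CO₂. Compounds were dissolved in DMSO, at ≤2% (v/v) final in the growth medium. Viability was read by MTT staining, expressed relative to untreated cells.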
A general note: Tetrazolium dyes change colour on reduction, which living cells bring about.

Assay [1] in a line: Cytotoxicity against mouse LLC cells by MTT assay. The conditions noted are these: Lewis lung carcinoma. The method, boiled down:
as §1

The test system of another assay is SK-OV-3. Description: Cytotoxicity against human SKOV3 cells by MTT assay. Summed up:
as §1

A short description of assay [2]: Cytotoxicity against human ECA109 cells by MTT assay. The conditions noted are these: ECa-109. Summed up: as §1
The next assay concerns 769-P. Description: Cytotoxicity against human 769-P cells by MTT assay. The method, boiled down: as §1
The subject of another assay is A-375. Description: Cytotoxicity against human A375 cells by MTT assay. The method, boiled down:
as §1

Another assay deals with CWR22R. Description: Cytotoxicity against human 22Rv1 cells by MTT assay. Summed up: as §1
Another assay deals with HT-29. Nature of the assay: Cytotoxicity against human HT-29 cells by MTT assay. The method, boiled down:
as §1

Another assay relates to HepG2. Nature of the assay: Cytotoxicity against human HepG2 cells by MTT assay. Summed up:
as §1

For another assay, the system named is MCF7. Nature of the assay: Cytotoxicity against human MCF7 cells by MTT assay. The method, boiled down: as §1

Broadly, the IC50 is the concentration that gives 50% inhibition. Read a low IC50 as inhibition by little substance.

Structures are written as SMILES.

As to `CCCC[n+]1ccc2c3ccccc3n(CCCc3ccccc3)c2c1`, the IC50 is 15.4 µM in the assay on BGC-823; below 2 µM in [1]; 15.8 µM in the assay on SK-OV-3; 41.5 µM in assay [2]; 13.4 µM in the assay with 769-P; 12.2 µM in the assay with A-375. Further, the IC50 in the assay on CWR22R worked out at 3.4 µM; with HT-29, 62.7 µM; with HepG2, 45.5 µM; in the assay with MCF7 it was 38.7 µM.
`CCCCCCCCn1c2ccccc2c2cc[n+](Cc3ccccc3)cc21`: the IC50 is 2.5 µM with BGC-823; below 2 µM in assay [1]; 3.2 µM with SK-OV-3; 5.1 µM in assay [2]; below 2 µM in the assay on 769-P; 3.1 µM in the assay on A-375. In addition, the IC50 stood at 2.9 µM in the assay with CWR22R, 10.9 µM in the assay with HT-29, 6.5 µM in the assay on HepG2 and 4.1 µM in the assay on MCF7.
Consider `CCCCn1c2ccccc2c2cc[n+](Cc3ccccc3)cc21`, for which the IC50 with BGC-823 is 68.1 µM; in [1], below 2 µM; in the assay with SK-OV-3 it was 4.7 µM; in assay [2], 8.6 µM; with 769-P, 19.8 µM; with A-375 it was 19.6 µM. Besides, the IC50 with CWR22R is below 2 µM; with HT-29, 83.8 µM; in the assay on HepG2, 29 µM; with MCF7, 34.1 µM.
Consider `Clc1cccc(Cn2c3ccccc3c3cc[n+](Cc4ccccc4)cc32)c1`, for which the half-inhibitory concentration (IC50) in the assay with BGC-823 is 20.3 µM; in assay [1] it was below 2 µM; with SK-OV-3, 7.9 µM; in assay [2], 23.3 µM; in the assay on 769-P it was 3.5 µM; with A-375 it was 7 µM. The IC50 in the assay with CWR22R came out at 4.2 µM; in the assay with HT-29, 26.9 µM; in the assay with HepG2 it was 16.5 µM; in the assay on MCF7 it was 20.3 µM.
On to `CCCCCC[n+]1ccc2c3ccccc3n(CCCc3ccccc3)c2c1`, for which the IC50 in the assay on BGC-823 was 2.3 µM; in [1] it was below 2 µM; with SK-OV-3, below 2 µM; in [2], 2.5 µM; in the assay with 769-P, 2.5 µM; with A-375 it was 2.9 µM. Moreover, the IC50 in the assay on CWR22R is 2.2 µM; with HT-29, 2.3 µM; in the assay on HepG2 it was 4.3 µM; with MCF7, 3.9 µM.
As for `Cn1c2ccccc2c2cc[n+](Cc3ccccc3)cc21`, the IC50 was 13.2 µM with BGC-823; 8.4 µM in assay [1]; 55.2 µM with SK-OV-3; 95.9 µM in assay [2]; 22.5 µM in the assay on 769-P; 37.3 µM with A-375. In addition, the IC50 in the assay on CWR22R was 8.4 µM; in the assay with HT-29, 59.1 µM; in the assay with HepG2 it was above 100 µM; in the assay with MCF7, above 100 µM.
With `CC(C)n1c2ccccc2c2cc[n+](Cc3ccccc3)cc21`, the IC50 in the assay with BGC-823 is 61.5 µM; in assay [1], below 2 µM; in the assay on SK-OV-3, 6.6 µM; in [2], 7.6 µM; in the assay with 769-P, 30.8 µM; in the assay on A-375 it was 24.5 µM. Moreover, the IC50 is 3.6 µM in the assay on CWR22R, above 100 µM in the assay on HT-29, 58.7 µM with HepG2 and 54.8 µM with MCF7.
Regarding `C=CCn1c2ccccc2c2cc[n+](Cc3ccccc3)cc21`, the half-maximal inhibitory concentration (IC50) in the assay with BGC-823 was above 100 µM; in assay [1], 4.6 µM; with SK-OV-3 it was 12.6 µM; in [2] it was 21.4 µM; with 769-P it was 21.9 µM; in the assay on A-375, 11.3 µM. The IC50 with CWR22R is below 2 µM; in the assay with HT-29 it was above 100 µM; with HepG2, 67.8 µM; with MCF7, 72.6 µM.
For the compound `Fc1ccc(Cn2c3ccccc3c3cc[n+](Cc4ccccc4)cc32)cc1`, the IC50 with BGC-823 was 6.3 µM; in assay [1], below 2 µM; in the assay on SK-OV-3 it was 10.5 µM; in assay [2] it was 35.4 µM; in the assay on 769-P, 6 µM; with A-375, 4.7 µM. Moreover, the IC50 in the assay with CWR22R worked out at 3.5 µM; with HT-29 it was 28.9 µM; in the assay on HepG2 it was 23.4 µM; with MCF7 it was 17.8 µM.
In the case of `c1ccc(CCCn2c3ccccc3c3cc[n+](CCCc4ccccc4)cc32)cc1`, the IC50 in the assay on BGC-823 is 9.4 µM; in [1] it was below 2 µM; in the assay with SK-OV-3, 10.8 µM; in assay [2] it was 5.3 µM; in the assay with 769-P it was 3.3 µM; with A-375 it was 3.2 µM. In addition, the IC50 in the assay on CWR22R came out at 4.9 µM; with HT-29 it was 3.4 µM; in the assay with HepG2, 4 µM; in the assay with MCF7, 3.7 µM.
For `c1ccc(CCCn2c3ccccc3c3cc[n+](CCc4ccccc4)cc32)cc1`, the IC50 in the assay on BGC-823 is 10.4 µM; in [1], below 2 µM; in the assay with SK-OV-3 it was 8.4 µM; in assay [2], 8.1 µM; in the assay with 769-P, 14 µM; in the assay on A-375 it was 12.2 µM. Also, the IC50 with CWR22R turned out to be 4 µM; in the assay on HT-29, 3.3 µM; in the assay with HepG2, 14 µM; in the assay with MCF7 it was 12.5 µM.
Turning to `CCCCCCn1c2ccccc2c2cc[n+](Cc3ccccc3)cc21`, the IC50 is 5.2 µM with BGC-823; below 2 µM in [1]; 7.3 µM in the assay on SK-OV-3; 13.9 µM in assay [2]; 2.7 µM with 769-P; 6.8 µM in the assay with A-375. Moreover, the IC50 in the assay on CWR22R is below 2 µM; with HT-29, 16 µM; in the assay with HepG2 it was 13.9 µM; in the assay on MCF7, 11.1 µM.
For `c1ccc(CCCn2c3ccccc3c3cc[n+](Cc4ccccc4)c(-c4ccccc4)c32)cc1`, the IC50 in the assay with BGC-823 is below 2 µM; in assay [1], below 2 µM; in the assay on SK-OV-3 it was below 2 µM; in assay [2], 5.1 µM; in the assay with 769-P it was 3 µM; with A-375 it was 5.9 µM. For the same compound, the IC50 came to 3.7 µM in the assay with CWR22R, 10.8 µM in the assay on HT-29, 4.8 µM in the assay on HepG2 and 3.7 µM in the assay with MCF7.
`CCn1c2ccccc2c2cc[n+](Cc3ccccc3)cc21`: the IC50 is above 100 µM with BGC-823; 5.1 µM in [1]; 27.6 µM with SK-OV-3; 36.7 µM in assay [2]; 38.5 µM with 769-P; 54.3 µM in the assay on A-375. Moreover, the concentration for half-maximal inhibition (IC50) is 5.6 µM in the assay on CWR22R, above 100 µM in the assay on HT-29, above 100 µM in the assay with HepG2 and above 100 µM in the assay with MCF7.
Take `CC(C)Cn1c2ccccc2c2cc[n+](Cc3ccccc3)cc21`: the IC50 in the assay on BGC-823 worked out at 60.7 µM; in assay [1] it was 8 µM; with SK-OV-3, 27.7 µM; in assay [2] it was 35.7 µM; in the assay with 769-P, 11.6 µM; with A-375, 28.4 µM. The IC50 is 9.6 µM in the assay with CWR22R, 87.7 µM with HT-29, 36.6 µM in the assay with HepG2 and 39.2 µM in the assay on MCF7.
Consider `O=[N+]([O-])c1ccc(C[n+]2ccc3c4ccccc4n(CCCc4ccccc4)c3c2)cc1`, for which the IC50 with BGC-823 was determined as 39.7 µM; in assay [1], 2.2 µM; in the assay with SK-OV-3, 17.4 µM; in [2], 7.6 µM; with 769-P, 8.3 µM; in the assay on A-375, 12.3 µM. The IC50 in the assay with CWR22R was found to be 5.6 µM; in the assay on HT-29, 12.6 µM; with HepG2 it was 19.9 µM; in the assay with MCF7, 24.5 µM.
In the case of `CCCCCCCC[n+]1ccc2c3ccccc3n(CCCc3ccccc3)c2c1`, the IC50 in the assay on BGC-823 was 7.4 µM; in assay [1] it was below 2 µM; in the assay on SK-OV-3, 5.9 µM; in [2] it was 22.8 µM; with 769-P it was below 2 µM; in the assay with A-375, below 2 µM. Further, the IC50 came to 4.3 µM with CWR22R, 18.6 µM with HT-29, 4.7 µM with HepG2 and 2.9 µM with MCF7.
As to `CC[n+]1ccc2c3ccccc3n(CCCc3ccccc3)c2c1`, the 50% inhibitory concentration (IC50) in the assay on BGC-823 was 88 µM; in assay [1] it was 4.3 µM; with SK-OV-3 it was above 100 µM; in [2], 55.5 µM; in the assay on 769-P it was 34.2 µM; in the assay with A-375, 45.1 µM. In addition, the IC50 in the assay on CWR22R is 2.5 µM; in the assay on HT-29 it was 54.2 µM; in the assay on HepG2, 92.1 µM; in the assay on MCF7, 98.7 µM.
Take `c1ccc(CCCn2c3ccccc3c3cc[n+](Cc4ccccc4)c(-c4ccsc4)c32)cc1`: the IC50 in the assay on BGC-823 worked out at 4 µM; in assay [1] it was 3.1 µM; in the assay with SK-OV-3 it was 14.6 µM; in [2], 27.2 µM; with 769-P it was 14.6 µM; in the assay on A-375, 27.9 µM. The IC50 in the assay with CWR22R came to 8.4 µM; in the assay with HT-29 it was 31.3 µM; with HepG2, 36.7 µM; in the assay on MCF7, 29.2 µM.
Take `CCCCCCCCCC[n+]1ccc2c3ccccc3n(CCCc3ccccc3)c2c1`: the IC50 with BGC-823 is 57 µM; in assay [1], 15.7 µM; in the assay on SK-OV-3, 57 µM; in [2], 23.2 µM; in the assay with 769-P it was below 2 µM; with A-375, below 2 µM. The half-maximal inhibitory concentration (IC50) in the assay on CWR22R was 6.9 µM; in the assay with HT-29, 31.3 µM; in the assay with HepG2, below 2 µM; with MCF7 it was below 2 µM.
As for `C[n+]1ccc2c3ccccc3n(CCCc3ccccc3)c2c1`, the IC50 was 40.6 µM in the assay with BGC-823; 2.4 µM in assay [1]; above 100 µM in the assay on SK-OV-3; 60 µM in assay [2]; 19.9 µM in the assay on 769-P; 41.5 µM with A-375. Also, the IC50 in the assay with CWR22R was 4.3 µM; in the assay on HT-29, 97.3 µM; in the assay on HepG2, 90.8 µM; with MCF7 it was 75.6 µM.

The values are drawn from ChEMBL document CHEMBL2401724, “Synthesis and structure--activity relationships of N²-alkylated quaternary β-carbolines as novel antitumor agents” (Eur J Med Chem, 2013).
